Legend:
Cannabinoid receptor 1 [1] = biological target: T1, Cannabinoid receptor 1 (Homo sapiens, UniProt P21554); assay: Positive allosteric modulatory activity at human CB1R expressed in CHO-K1 cells assessed as increase in CP55940-induced beta-arrestin2 recruitment after 90 mins in presence of CP55940 at EC20 concentration by pathhunter beta-arrestin assay; format: cell-based
How it was run: (§1)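 Read-out was chemiluminescent β-arrestin2 recruitment, fit with a 4-parameter regression. n = 1–3 independent experiments in duplicate.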

Cannabinoid receptor 1 [2] = biological target: T1, Cannabinoid receptor 1; assay: Positive allosteric modulatory activity at human CB1R expressed in CHO-K1 cells assessed as increase in CP55940-induced beta-arrestin2 recruitment after 90 mins in presence of CP55940 at EC20 concentration by pathhunter beta-arrestin assay relative to control; format: cell-based; how it was run: as §1
Cannabinoid receptor 1 [3] = biological target: T1, Cannabinoid receptor 1; assay: Positive allosteric modulatory activity at human CB1R expressed in CHO-K1 cells assessed as increase in CP55940-induced inhibition of forskolin-stimulated cAMP production after 30 mins in presence of CP55940 at EC20 concentration by hit-hunter cAMP assay; format: functional, cell-based
How it was run: (§2)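 Read-out was chemiluminescent cAMP detection, fit with a variable-slope 4-parameter regression. n = 1–3 independent experiments in duplicate.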

Cannabinoid receptor 1 [4] = biological target: T1, Cannabinoid receptor 1; assay: Positive allosteric modulatory activity at human CB1R expressed in CHO-K1 cells assessed as increase in CP55940-induced inhibition of forskolin-stimulated cAMP production after 30 mins in presence of CP55940 at EC20 concentration by hit-hunter cAMP assay relative to control; format: functional, cell-based; how it was run: as §2
[5] = buffer, pH 7.4, 24 h
[6] = biological target: Cannabinoid receptor 1 (Rattus norvegicus) (UniProt P20272); assay: Allosteric agonist activity at N-terminal GFP-tagged rat CB1R expressed in HEK293 cells assessed as inhibition of forskolin-induced cAMP production by measuring cAMP accumulation at minimal level at higher concentrations after 30 min by TR-FRET assay relative to forskolin; format: functional, cell-based
How it was run: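 HEK293 cells stably expressing N-terminal GFP-tagged rat CB1R were trypsin-EDTA dissociated and resuspended in HBSS with 0.1% BSA and 0.5mM IBMX at 500 cells/well. Cells got 5μM forskolin plus compound (1 pM – 10 μM) alone for 30 min. 4-parameter fit; Emin is the lower plateau. n ≥ 3, triplicate.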

Cannabinoid receptor 1 [7] = biological target: T1, Cannabinoid receptor 1; assay: Agonist activity at human CB1 receptor expressed in CHO cell membranes assessed as increase in G-protein coupling by measuring [35S]GTPgammaS binding after 90 mins in presence of [35S]GTPgammaS by liquid scintillation analysis relative to control; format: functional
How it was run: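 [35S]GTPγS binding to G protein in membranes from CHO cells stably expressing human CB1R, with test compound given alone. Data fit to a variable-slope 4-parameter nonlinear regression. n = 4–6 independent experiments in duplicate.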

Cannabinoid receptor 1 [8] = biological target: T1, Cannabinoid receptor 1; assay: Allosteric agonist activity at human CB1R expressed in CHO-K1 cells assessed as inhibition of forskolin-induced cAMP accumulation by measuring cAMP accumulation at minimal level at higher concentrations after 90 mins by hit-hunter cAMP assay relative to forskolin; format: functional, cell-based
How it was run: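 HitHunter CHO-K1 hCB1R cells (20,000/well) were held overnight in Opti-MEM with 1% FBS. They were then co-treated at 37°C with 10 μM forskolin plus compound alone (0.10 nM – 10 μM) for 90 min. Chemiluminescent cAMP detection followed (two 60-min room-temperature steps). Data as % forskolin, variable-slope 4-parameter fit; Emin is the lower plateau. n ≥ 6, triplicate.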

Cannabinoid receptor 1 [9] = biological target: T1, Cannabinoid receptor 1; assay: Positive allosteric modulatory activity at human CB1R expressed in CHO-K1 cells assessed as maximal increase in CP55940-induced beta arrestin2 recruitment after 90 mins in presence of 100 nM CP55940 by pathhunter beta-arrestin assay relative to CP55940; format: cell-based
[10] = biological target: Cannabinoid receptor 1 (Rattus norvegicus) (UniProt P20272); assay: Positive allosteric modulatory activity at N-terminal GFP-tagged rat CB1R receptor expressed in HEK293 cells assessed as leftward shift in CP55940 dependent concentration response curve for inhibition of forskolin-induced cAMP accumulation after 30 mins by TR-FRET assay; format: functional, cell-based
Cannabinoid receptor 1 [11] = biological target: T1, Cannabinoid receptor 1; assay: Allosteric agonist activity at human CB1R expressed in CHO-K1 cells assessed as increase in beta arrestin2 recruitment after 90 mins by pathhunter beta-arrestin assay relative to CP55940; format: cell-based
How it was run: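 PathHunter CHO-K1 hCB1R cells (20,000/well) were held overnight in Opti-MEM with 1% FBS. Compound alone (0.10 nM – 10 μM) was given at 37°C for 90 min, then detection solution for 60 min at room temperature and chemiluminescence was read.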

Cannabinoid receptor 1 [12] = biological target: T1, Cannabinoid receptor 1; assay: Positive allosteric modulatory activity at human CB1R expressed in CHO-K1 cells assessed as increase in CP55940-induced inhibition of forskolin-induced cAMP accumulation by measuring cAMP accumulation at minimal level at higher concentration after 90 mins in presence of 100 nM CP55940 by hit-hunter cAMP assay relative to forskolin; format: functional, cell-based
How it was run: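 Uses the HitHunter CHO-K1 hCB1R cAMP set-up above. […] Data normalized to % forskolin, 4-parameter fit. n ≥ 6, triplicate.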

[13] = biological target: Cannabinoid receptor 1 (Rattus norvegicus) (UniProt P20272); assay: Positive allosteric modulatory activity at N-terminal GFP-tagged rat CB1R receptor expressed in HEK293 cells assessed as downward shift in CP55940 dependent concentration response curve for inhibition of forskolin-induced cAMP accumulation after 30 mins by TR-FRET assay; format: functional, cell-based

Cannabinoid receptor 1 (Rattus norvegicus), sequence (P20272 whole entry): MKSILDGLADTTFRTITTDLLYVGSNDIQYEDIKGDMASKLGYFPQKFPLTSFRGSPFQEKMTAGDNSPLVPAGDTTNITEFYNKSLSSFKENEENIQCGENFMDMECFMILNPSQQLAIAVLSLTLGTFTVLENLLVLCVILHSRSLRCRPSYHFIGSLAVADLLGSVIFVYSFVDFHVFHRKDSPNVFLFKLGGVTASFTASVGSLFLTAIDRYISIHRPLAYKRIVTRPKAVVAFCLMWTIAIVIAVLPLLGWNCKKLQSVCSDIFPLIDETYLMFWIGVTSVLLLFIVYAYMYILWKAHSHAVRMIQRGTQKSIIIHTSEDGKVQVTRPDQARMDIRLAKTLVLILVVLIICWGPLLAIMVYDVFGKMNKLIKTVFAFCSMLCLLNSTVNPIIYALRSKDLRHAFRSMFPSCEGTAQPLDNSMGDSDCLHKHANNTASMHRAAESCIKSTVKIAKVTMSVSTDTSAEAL
T1 sequence (P21554 whole entry): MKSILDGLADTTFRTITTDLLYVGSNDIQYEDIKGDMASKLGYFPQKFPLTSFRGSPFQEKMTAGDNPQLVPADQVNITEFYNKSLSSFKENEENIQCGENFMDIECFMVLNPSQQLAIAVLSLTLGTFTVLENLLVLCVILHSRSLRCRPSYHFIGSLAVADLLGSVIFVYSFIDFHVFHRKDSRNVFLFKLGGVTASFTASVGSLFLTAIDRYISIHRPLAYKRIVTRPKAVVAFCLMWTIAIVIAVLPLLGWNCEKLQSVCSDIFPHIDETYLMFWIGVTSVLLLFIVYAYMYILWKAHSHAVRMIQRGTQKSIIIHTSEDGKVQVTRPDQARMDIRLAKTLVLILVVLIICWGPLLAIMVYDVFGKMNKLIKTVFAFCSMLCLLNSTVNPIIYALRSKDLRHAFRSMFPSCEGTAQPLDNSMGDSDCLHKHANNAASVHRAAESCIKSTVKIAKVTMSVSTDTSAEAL

Compound	EC50 (Cannabinoid receptor 1 [1])	Emax (Cannabinoid receptor 1 [2])	EC50 (Cannabinoid receptor 1 [3])	Emax (Cannabinoid receptor 1 [4])	Therm_solubility [5]	further results
O=[N+]([O-])CC(c1ccccc1)c1c(-c2ccccc2)[nH]c2ccncc12 (configuration not stated)	> 10000 nM	2.8%	> 10000 nM	4%	23.6 µM	–
CCCCCCC(C)(C)c1ccc([C@@H]2C[C@H](O)CC[C@H]2CCCO)c(O)c1	–	–	–	–	–	Emin [6]: 29%
O=[N+]([O-])CC(c1ccccc1F)c1c(-c2ccccc2)[nH]c2ccccc12 (configuration not stated)	1060 nM	63%	43 nM	110%	–	–
O=[N+]([O-])CC(c1ccccc1)c1c(-c2ccccc2)[nH]c2ccc(F)cc12 (configuration not stated)	740 nM	23%	191 nM	130%	–	–
O=[N+]([O-])CC(c1ccccc1)c1c(-c2ccncc2)[nH]c2ccccc12 (configuration not stated)	1600 nM	19%	3100 nM	88%	2.1 µM	–
O=[N+]([O-])CC(c1ccccc1)c1c(-c2ccccc2)[nH]c2cnccc12 (configuration not stated)	> 10000 nM	5.1%	450 nM	5.2%	6.8 µM	–
O=[N+]([O-])CC(c1ccncc1)c1c(-c2ccccc2)[nH]c2ccccc12 (configuration not stated)	4000 nM	25%	510 nM	110%	36.7 µM	–
O=[N+]([O-])CC(c1ccccc1)c1c(-c2ccccc2)[nH]c2ncccc12 (configuration not stated)	> 10000 nM	7%	1100 nM	39%	159 µM	–
O=[N+]([O-])CC(c1ccccc1)c1c(-c2ccccc2)[nH]c2cc(F)ccc12 (configuration not stated)	1100 nM	38%	110 nM	120%	–	–
O=[N+]([O-])CC(c1ccccc1)c1c(-c2cccc(F)c2)[nH]c2ccccc12 (configuration not stated)	1300 nM	–	80 nM	–	–	–
O=[N+]([O-])CC(c1ccccn1)c1c(-c2ccccc2)[nH]c2ccccc12 (configuration not stated)	> 10000 nM	5.8%	260 nM	130%	2.8 µM	–
O=[N+]([O-])CC(c1ccccc1)c1c(-c2ccccc2)[nH]c2cccc(F)c12 (configuration not stated)	900 nM	37%	130 nM	120%	–	–
O=[N+]([O-])CC(c1ccc(F)cc1)c1c(-c2ccccc2)[nH]c2ccccc12 (configuration not stated)	> 10000 nM	8%	440 nM	110%	–	–
O=[N+]([O-])CC(c1ccccc1)c1c(-c2ccccc2F)[nH]c2ccccc12 (configuration not stated)	710 nM	7%	1400 nM	140%	–	–
O=[N+]([O-])CC(c1ccccc1)c1c(-c2ccccc2)[nH]c2ccccc12 (racemic)	–	46%	–	–	–	Emax (Cannabinoid receptor 1 [7]): 28%; Emin (Cannabinoid receptor 1 [8]): 1.8%; Emax (Cannabinoid receptor 1 [9]): 72%; Activity [10]: Dose-dependent effect; Emax (Cannabinoid receptor 1 [11]): 27%; Emin (Cannabinoid receptor 1 [12]): 21%; Activity [13]: Dose-dependent effect
O=[N+]([O-])CC(c1cccc(F)c1)c1c(-c2ccccc2)[nH]c2ccccc12 (configuration not stated)	2500 nM	19%	730 nM	130%	–	–
O=[N+]([O-])CC(c1ccccc1F)c1c(-c2ccccc2)[nH]c2cc(F)ccc12 (configuration not stated)	1140 nM	–	58 nM	–	–	–
O=[N+]([O-])CC(c1ccccc1F)c1c(-c2ccccc2)[nH]c2c(F)cccc12 (configuration not stated)	680 nM	–	21 nM	–	–	–
O=[N+]([O-])CC(c1ccccc1)c1c(-c2ccccc2)[nH]c2cccnc12 (configuration not stated)	1600 nM	30%	> 10000 nM	81%	11.2 µM	–
O=[N+]([O-])CC(c1ccc(F)cc1)c1c(-c2cccc(F)c2)[nH]c2c(F)cccc12 (configuration not stated)	1100 nM	43%	230 nM	110%	–	–
O=[N+]([O-])CC(c1ccc(F)cc1)c1c(-c2ccccc2)[nH]c2c(F)cccc12 (configuration not stated)	700 nM	27%	270 nM	121%	–	–
O=[N+]([O-])CC(c1ccccc1)c1c(-c2ccccc2)[nH]c2c(F)cccc12 (configuration not stated)	750 nM	45%	22 nM	120%	–	–
O=[N+]([O-])CC(c1cccnc1)c1c(-c2ccccc2)[nH]c2ccccc12 (configuration not stated)	> 10000 nM	-8.1%	3100 nM	170%	1.1 µM	–
O=[N+]([O-])CC(c1ccccc1)c1c(-c2cccnc2)[nH]c2ccccc12 (configuration not stated)	> 10000 nM	9.2%	1100 nM	150%	4.9 µM	–
O=[N+]([O-])CC(c1ccc(F)cc1)c1c(-c2ccccc2)[nH]c2cc(F)ccc12 (configuration not stated)	1100 nM	32%	1300 nM	47%	–	–
O=[N+]([O-])CC(c1ccccc1)c1c(-c2ccc(F)cc2)[nH]c2ccccc12 (configuration not stated)	> 10000 nM	-2.2%	1600 nM	120%	–	–
O=[N+]([O-])CC(c1ccc(F)cc1)c1c(-c2cccc(F)c2)[nH]c2cc(F)ccc12 (configuration not stated)	2100 nM	56%	1150 nM	91%	–	–

Reference: ChEMBL document CHEMBL4376840, “Application of Fluorine- and Nitrogen-Walk Approaches: Defining the Structural and Functional Diversity of 2-Phenylindole Class of Cannabinoid 1 Receptor Positive Allosteric Modulators” (J Med Chem, 2020)
